TNF necrop inh = TNF-alpha cell death inhibition in Jurkat FADD-/- cells; Jurkat FADD-/- TNF necroptosis rescue, ATP luminescence, 24 h; 0 = TNF only, 100 = no-TNF cells; activation (protection from cell death), % at 10 µM; 0.068% of 220,000 active; AID 463075;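 active = activation, meaning protection from cell death, of at least 50% relative to plate controls; inactive = activation below 50%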;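 note: necroptosis triggered by 40 ng/mL TNF-alpha added together with compound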
Wee1 stabilizer = human Wee1 degradation inhibition, primary screen; HeLa Luc-Wee1K328M stability, luciferase luminescence; 100% = proteasome inhibitor MG132 effect; reporter increase, % at 5 µM; 1.2% of 220,000 active;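 active = activation above the mean of all tested compounds plus 3 SD, set per screening run, cut at about 8.8% in these data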;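 note: cells exposed to compound for 20 h before luminescence read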
Target sequence (P30291 whole entry K328M): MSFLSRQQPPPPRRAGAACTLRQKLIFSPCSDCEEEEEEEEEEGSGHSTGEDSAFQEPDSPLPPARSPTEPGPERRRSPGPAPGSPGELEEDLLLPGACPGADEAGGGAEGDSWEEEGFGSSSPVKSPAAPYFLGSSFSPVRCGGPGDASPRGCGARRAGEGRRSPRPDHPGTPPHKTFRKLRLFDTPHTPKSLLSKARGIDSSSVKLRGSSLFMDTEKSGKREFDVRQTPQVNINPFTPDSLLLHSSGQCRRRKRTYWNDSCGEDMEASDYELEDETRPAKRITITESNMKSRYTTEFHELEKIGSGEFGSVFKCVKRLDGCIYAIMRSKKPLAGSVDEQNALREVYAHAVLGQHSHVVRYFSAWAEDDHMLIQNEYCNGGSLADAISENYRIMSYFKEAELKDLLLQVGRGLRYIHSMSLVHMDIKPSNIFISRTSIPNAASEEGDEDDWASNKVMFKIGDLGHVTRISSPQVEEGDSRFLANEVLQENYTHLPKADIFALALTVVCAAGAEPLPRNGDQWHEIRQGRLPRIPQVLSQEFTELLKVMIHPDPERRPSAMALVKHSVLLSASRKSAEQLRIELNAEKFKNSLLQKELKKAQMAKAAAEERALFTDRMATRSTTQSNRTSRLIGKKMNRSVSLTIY
L929 necroptosis = blocks zVAD induced death of L929 cells | L929 zVAD necroptosis rescue, ATP luminescence, 24 h; with zVAD 60 µM | 0.38% of 220,000 active | viability rescue, % at 10 µM;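 active = activation, scaled between plate controls, above about 75%, limit read from the data; inactive = activation under that limit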
Pf gametocyte = inhibitors of late stage P. falciparum gametocyte viability; P. falciparum stage V gametocytes, ATP luminescence, 24 h; inhibition, % at 10.9 µM; 0.065% of 150,000 active; AID 743093;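 active = inhibition above the mean plus 3 SD of compounds within the control limits, set per campaign, cut at about 38% in these data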
m-calpain inh = blocks pig calpain II enzyme activity | purified calpain II, fluorogenic peptide substrate, 30 min | 0.37% of 220,000 active | inhibition, % at 16 µM | AID 1236;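 active = inhibition above about 50%, limit read from the data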
RBBP9 inhibitor = blocks human serine hydrolase RBBP9. AID 1515. O75884. recombinant RBBP9, FP-Rh probe fluorescence polarization. 0.2% of 220,000 active. inhibition, % at 7.94 µM;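 active = inhibition above the campaign mean of all tested compounds plus 3 SD, cut at about 14% in these data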
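System: RBBP9 protein | Quantity: 2.5 µM RBBP9 dispensing solution, before mixing | Reagent: FP-Rh probe, 375 nM dispensing solution | Timing: Enzyme-compound preincubation 30 min, then probe labeling 45 min, 25 °C | Measured by: Fluorescence polarization | Read-out: % inhibition | Replication: One well per compound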
zVAD necrop conf = confirmed blocker of zVAD induced death in L929 cells; shares compounds with L929 necroptosis; 16% of 760 active; L929 zVAD-induced necroptosis rescue, ATP luminescence, 24 h; activation (protection from necroptosis), % at 10 µM;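 active = mean protection from necroptosis of at least 50% over duplicate tests; inactive = mean protection below 50%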
Each line names hits and unclear results; the compound was inactive in the other large screens (follow-up assays come after a bar, where shown). Hits are enriched below; roughly 2.1% of the tested compounds scored in any of these assays.

Nc1[nH]nc2ncc3cc4ccccc4nc3c12	L929 necroptosis 82.1 | zVAD necrop conf inactive
COc1ccc(-c2nc(N3CCOCC3)nc3n[nH]c(N)c23)cc1	L929 necroptosis 75.4 (no result: Pf gametocyte) | zVAD necrop conf inactive
O=C(Cc1ccc(-n2c(=O)c3sccc3n(CC(=O)Nc3ccccc3F)c2=O)cc1)NCc1ccco1	none
NC(=O)c1ccc(-n2nnnc2SCc2ccccc2)cc1	none
Cc1ccc2[nH]c3c(c2c1)CCc1cn[nH]c1-3	TNF necrop inh 92.0, L929 necroptosis 88.8 (no result: Pf gametocyte) | zVAD necrop conf 80.0
O=C(Nc1ccc(Cl)c(Cl)c1)N1N=CCC1c1ccccc1 (stereo not drawn)	TNF necrop inh 96.6, L929 necroptosis 79.5 | zVAD necrop conf inactive
CC(=O)c1sc(NC(=O)c2ccc(C(C)(C)C)cc2)nc1C	L929 necroptosis 75.5 | zVAD necrop conf inactive
CCN(CC)CCCNC(=O)c1cc2c(=O)n(C)c3ccccc3c2n1C	L929 necroptosis 77.3 (no result: Pf gametocyte) | zVAD necrop conf inactive
O=C(Cc1ccc(Br)cc1)Nc1cccc(-c2cn3c(n2)SCC3)c1	none
COc1ccccc1C(=O)NNC(=O)c1cccc(C)c1	none (no result: TNF necrop inh, Wee1 stabilizer, L929 necroptosis, m-calpain inh, RBBP9 inhibitor)
CCCNC(=O)c1c(N)n(-c2cccc(OC)c2)c2nc3ccccc3nc12	L929 necroptosis 77.4 | zVAD necrop conf inactive
O=C(Nc1ccccc1)N1N=CCC1c1ccccc1 (stereo not drawn)	TNF necrop inh 94.6, L929 necroptosis 84.9 (no result: Pf gametocyte) | zVAD necrop conf inactive
O=c1c2ccccc2oc2nc(-c3ccco3)n(Cc3ccccc3)c(=O)c12	none (no result: Pf gametocyte)
COc1ccc(Cc2nc(-c3cccs3)no2)cc1OC	none (no result: Pf gametocyte)
O=C1CC(/C=C/c2ccc(Cl)cc2)=Nc2ccccc2N1	L929 necroptosis 76.6 | zVAD necrop conf inactive
Cn1c(N)c(C(=O)N/N=C/c2ccccc2)sc1=S	L929 necroptosis 75.3 | zVAD necrop conf 76.2
O=C(COc1ccc(Cl)cc1)NC1=NN(c2ccccc2)C(=O)C1	none (no result: Pf gametocyte)
COc1ccc(CCn2c(-c3ccccc3)nc3c(c(=O)c4ccccc4n3C)c2=O)cc1	none
O=C1C2CCCCN2C(=O)N1CCCCN1CCN(c2cccc(C(F)(F)F)c2)CC1 (stereo not drawn)	none (no result: TNF necrop inh, Wee1 stabilizer, L929 necroptosis, m-calpain inh, RBBP9 inhibitor)
CC(=O)c1c(C)[nH]c(C(=O)OCC(=O)Nc2ccc(Cl)c(S(=O)(=O)N(C)C)c2)c1C	L929 necroptosis 79.7 | zVAD necrop conf inactive
COc1cccc(CN(C)CC(=O)Nc2c(C)cccc2C(C)C)c1	none
COc1cc2c(cc1NC(=O)CN(C)Cc1cccc(OC)c1OC)oc1ccccc12	none
Cc1cc2ncn(/N=C/c3cccnc3)c2cc1C	L929 necroptosis 76.3 (no result: Pf gametocyte) | zVAD necrop conf inactive
CCCN(CCC)CCCNC(=O)c1cc2c(=O)n(C)c3ccccc3c2n1C	L929 necroptosis 79.5 (no result: Pf gametocyte) | zVAD necrop conf inactive
Cc1sc2nc(CSCC(=O)N(CCC#N)c3ccccc3)[nH]c(=O)c2c1C	none (no result: Pf gametocyte)
CCn1c(CNc2ccc(OC)cc2)nnc1SCC(=O)N1CCCc2ccccc21	none
C(=N\Nc1ncnc2sc3c(c12)CCC3)/c1cccs1	L929 necroptosis 81.1 | zVAD necrop conf inactive
CCc1ccc(NC(=O)CSc2nc3n[nH]c(C)c3c(=N)n2-c2cccc(OC)c2)cc1	L929 necroptosis 91.5 (no result: Pf gametocyte) | zVAD necrop conf 56.4
N#CCOc1ccc2oc(-c3ccco3)cc(=O)c2c1	L929 necroptosis 76.2 (no result: Pf gametocyte) | zVAD necrop conf inactive
C(=N\Nc1ncnc2sc3c(c12)CCC3)/c1ccncc1	L929 necroptosis 78.6 | zVAD necrop conf inactive
CCCn1c(CCC(=O)O)nc2cc(S(N)(=O)=O)ccc21	none
O=C(c1ccccc1)c1cc2c(cc1[N+](=O)[O-])OCCO2	none
CC(C)(O)C#Cc1ccc(CN2CCN(Cc3ccccc3)C(CCO)C2)s1 (stereo not drawn)	none
COc1ccc(-n2cnc3cc(NC(=O)c4ccco4)ccc32)cc1	L929 necroptosis 82.6 (no result: Pf gametocyte) | zVAD necrop conf inactive
O=C(Nc1cnn(Cc2ccc(F)cc2)c1)c1cc(-c2ccco2)on1	none
Cc1ccc(S(=O)(=O)Nc2cccc3ncccc23)s1	L929 necroptosis 75.3 (no result: Pf gametocyte) | zVAD necrop conf inactive
CNc1ncc(C(=O)c2ccc(Br)cc2)s1	L929 necroptosis 83.2 | zVAD necrop conf inactive
CC(C)c1ccc(NC(=O)CSc2ncccc2C(=O)Oc2cccc([N+](=O)[O-])c2)cc1	none
N#Cc1ccc(OCC(=O)Nc2ccccc2NS(=O)(=O)c2cccs2)cc1	none
Cc1ccc(NC(=O)Nc2cccnc2)cc1NC(=O)Nc1cccnc1	L929 necroptosis 77.3 (no result: Pf gametocyte) | zVAD necrop conf inactive
CN(CCOc1ccccc1)CC(=O)Nc1ccc(Cl)cc1[N+](=O)[O-]	none
CCOc1cc(/C=C/C(=O)c2ccc(O)cc2)ccc1OCC(=O)N(C)C	L929 necroptosis 105.1 | zVAD necrop conf inactive
CC(=O)c1ccc2noc(-c3ccccc3)c2c1	L929 necroptosis 76.4 | zVAD necrop conf inactive
Cn1c(CO)nc2c3ccccc3ccc21	none (no result: TNF necrop inh, Wee1 stabilizer, L929 necroptosis, m-calpain inh, RBBP9 inhibitor)
O=C(Nc1nccs1)c1ccc(CSc2nnnn2-c2ccccc2)cc1	L929 necroptosis 87.3 | zVAD necrop conf 89.3
O=C(Nc1ccc2c(c1)ncn2C1CCCCC1)c1ccco1	L929 necroptosis 82.1 | zVAD necrop conf inactive
Cc1cc(N/N=C/c2ccncc2)nc2ccccc12	TNF necrop inh 50.4, L929 necroptosis 81.2 | zVAD necrop conf 77.1
CCCCNc1nc2ccccc2[nH]1	none
O=C(NC12CC3CC(CC(C3)C1)C2)c1ccc(-c2ccc(Cl)cc2)o1	L929 necroptosis 81.6 | zVAD necrop conf inactive
CC#CCN1C(=O)N[C@@H](c2ccccc2)C(C(=O)OC)=C1C	none (no result: TNF necrop inh, Wee1 stabilizer, L929 necroptosis, m-calpain inh, RBBP9 inhibitor)
O=C(Nc1ccc2c(c1)OCO2)c1noc2c1CCCCC2	Wee1 stabilizer 10.5, L929 necroptosis 79.8 (no result: Pf gametocyte) | zVAD necrop conf inactive
Cc1ccc2nc3ccc(N4CCCCCCC4)nn3c(=O)c2c1	L929 necroptosis 87.2 (no result: Pf gametocyte) | zVAD necrop conf inactive
CCOc1cc(/C=N/NC(=O)c2cc(C3CC3)[nH]n2)ccc1O	L929 necroptosis 91.0 | zVAD necrop conf inactive
Nc1c(C(=O)NCC2CCCO2)c2nc3ccccc3nc2n1-c1ccccc1 (stereo not drawn)	L929 necroptosis 85.8 | zVAD necrop conf inactive
COc1cc(OC)c(C2=NOC(C(=O)N3CCN(C(=O)c4ccco4)CC3)C2)cc1Cl (stereo not drawn)	L929 necroptosis 82.7 | zVAD necrop conf inactive
CCN1CCN(Cc2ccc(NC(=O)c3ccc(C)c(NC(=O)c4nccnc4N)c3)cc2C(F)(F)F)CC1	L929 necroptosis 79.7 (no result: Wee1 stabilizer, RBBP9 inhibitor) | zVAD necrop conf 78.8
N#CC1=C(N)SC(N)=C(C#N)C1c1ccnc2ccccc12	none
O=S(=O)(c1ccc(Cl)cc1)n1ccc2cccnc21	none (no result: Pf gametocyte)
CCN(CC)CCNC(=O)c1cc2c(=O)n(C)c3ccccc3c2n1C	L929 necroptosis 77.2 (no result: Pf gametocyte) | zVAD necrop conf inactive
Cn1c(=O)cc(SCC(=O)Nc2ccccn2)c2ccccc21	L929 necroptosis 81.5 (no result: Pf gametocyte) | zVAD necrop conf inactive
Cc1ccc(C)c(C(=O)CN2C(=O)NC3(CCC(C)CC3)C2=O)c1 (stereo not drawn)	none

Compound activity deposited in PubChem BioAssay by several laboratories.
